inhibition, IC50 and EC50 data for seven compounds are collected here from ChEMBL document CHEMBL3091432, “(S)-4-Trimethylsilyl-3-butyn-2-ol as an auxiliary for stereocontrolled synthesis of salinosporamide analogs with modifications at positions C2 and C5” (Bioorg Med Chem Lett, 2013).

The target of experiment [1] is T1, Proteasome Macropain subunit MB1 (Homo sapiens) (UniProt P28074).
T1 sequence (whole entry): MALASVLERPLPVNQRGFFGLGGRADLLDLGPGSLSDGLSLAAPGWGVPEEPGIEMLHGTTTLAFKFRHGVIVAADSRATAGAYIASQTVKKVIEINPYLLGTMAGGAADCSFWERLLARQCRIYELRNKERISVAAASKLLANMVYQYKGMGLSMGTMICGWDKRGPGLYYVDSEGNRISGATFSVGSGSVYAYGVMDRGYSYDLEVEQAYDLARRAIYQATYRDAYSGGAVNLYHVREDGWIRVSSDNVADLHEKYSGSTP
The experiment can be described thus: Inhibition of human 20S proteasome beta 5 subunit assessed as cyclized acylated protein adduct formation after <20 mins by ESI-TOF analysis. The method in brief:
(§1)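 Purified human 20S proteasome (1.4 μM) incubated at 23 °C with a 10-fold molar excess of inhibitor in pH 7.5 buffer (10 mM Tris/HCl, 1 mM EDTA, 1 mM DTT, <1% DMSO) for varying times. Reactions stopped by denaturing quench, desalted on C4 tips, eluted with 70:30:0.1 acetonitrile–water–formic acid, then analysed by mass spectrometry to follow each step of subunit modification.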

Experiment [2] addresses T1, Proteasome Macropain subunit MB1 (Homo sapiens). In words: Inhibition of human 20S proteasome beta 5 subunit assessed as cyclized acylated protein adduct formation after <20 mins by FT-MS analysis. The method in brief:
as §1

Experiment [3] shares this target. The experiment can be described thus: Inhibition of human 20S proteasome beta 5 subunit assessed as non-cyclized product formation after 5 to 10 mins by ESI-TOF analysis. The method in brief:
as §1

The target is the same in experiment [4]. In words: Inhibition of human 20S proteasome beta 5 subunit assessed as non-cyclized product formation after 5 to 10 mins by FT-MS analysis. The method in brief: as §1
The target of experiment [5] is T2, Proteasome Macropain subunit MB1 (Homo sapiens, UniProt P28074).
T2 sequence (P28074 whole entry): T1 sequence (whole entry)
The experiment can be described thus: Inhibition of chymotrypsin like activity of human 20S proteasome after 1 hr by luminescence assay.

Experiment [6] has as its target T2, Proteasome Macropain subunit MB1. In words: Inhibition of chymotrypsin like activity of 20S proteasome in HEK293 cells after 24 hrs by microscopic analysis. The experiment is classed as cell-based. The method in brief: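 Image-based screen in a stably transfected HEK cell line expressing a GFP-tagged proteasomal substrate. Proteasomal inhibition is read out by cellular fluorescence.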

For experiment [7], the target named is T1, Proteasome Macropain subunit MB1 (Homo sapiens). In words: Inhibition of human 20S proteasome beta 5 subunit assessed as hydrolysis of non-cyclized product after 48 hrs by ESI-TOF analysis. The method in brief: as §1
The target is the same in experiment [8]. The experiment can be described thus: Inhibition of human 20S proteasome beta 5 subunit assessed as hydrolysis of non-cyclized product after 48 hrs by FT-MS analysis. The method in brief: as §1
The target is the same in experiment [9]. In words: Inhibition of human 20S proteasome beta 5 subunit assessed as cyclized acylated protein adduct formation after 48 hrs by ESI-TOF analysis. The method in brief:
as §1

For experiment [10] the target is unchanged. In words: Inhibition of human 20S proteasome beta 5 subunit assessed as cyclized acylated protein adduct formation after 48 hrs by FT-MS analysis. The method in brief: as §1

Each structure is given as a SMILES string. Calls of active or inactive are those of the source. The rule behind the calls is not given here.

`C[C@@]12OC(=O)[C@]1([C@@H](O)[C@@H]1C=CCCC1)NC(=O)[C@@H]2CCCl` [MARIZOMIB]: the inhibition entry in [1], in experiment [2], in experiment [3] and in experiment [4] was “Active” in each case. Also, 22 nM corresponded to half-maximal inhibition in [5] (IC50).

Consider `C[C@@]12OC(=O)[C@]1([C@@H](O)C1CC1)NC(=O)[C@@H]2CCCl`, for which, in experiment [6], the EC50 is 360 nM. In addition, the IC50 in experiment [5] worked out at 28 nM.

`C[C@@]12OC(=O)[C@]1([C@@H](O)C1CCCCC1)NC(=O)[C@@H]2CC=O`: half-maximal inhibition in experiment [5] (IC50) was put at 330 nM.

Turning to `C[C@@]12OC(=O)[C@]1([C@@H](O)Cc1ccccc1)NC(=O)[C@@H]2CCCl`, the EC50 in experiment [6] was determined as 332 nM. Also, the IC50 in [5] came to 500 nM.

For `COC(=O)C[C@H]1C(=O)N[C@@]2([C@@H](O)C3CCCCC3)C(=O)O[C@@]12C`, the IC50 in experiment [5] worked out at 500 nM.

For the compound `C[C@@]12OC(=O)[C@]1([C@@H](O)C1CCCCC1)NC(=O)[C@@H]2CCCCl`, the inhibition entry in experiment [7], in experiment [8], in [9] and in experiment [10] was “inactive” throughout. The inhibition result in [3] and in experiment [4] was “Active” throughout. Also, the EC50 in experiment [6] was determined as 90 nM. This compound also returned an IC50 in [5] of 50 nM.

Regarding `C[C@@]12OC(=O)[C@]1([C@@H](O)C1CCCCC1)NC(=O)[C@@H]2CCCl`, the inhibition entry in experiment [1], in experiment [2], in experiment [3] and in [4] was “Active” each time. Further, the EC50 in [6] was 10 nM. Further, the IC50 in experiment [5] came out at 23 nM.
